In ChEMBL document CHEMBL4400542, “Epidermal Growth Factor Receptor-Targeted Multifunctional Photosensitizers for Bladder Cancer Imaging and Photodynamic Therapy” (J Med Chem, 2019) one finds Activity, Drug uptake and K data, which are given here for 2 molecules.

Data set [1] deals with UMUC3. The experiment in a line: Induction of apoptosis in human UM-UC-3 cells assessed as increase in necrotic cells at 100 nM in presence of light by Annexin V/propidium iodide-stining based flow cytometry. It is filed as functional, cell-based.
Data set [2] can be described thus: Drug uptake in human T24 cells assessed as increase in gray value intensity at 1 uM pretreated for 24 hrs followed by compound washout and measured after 4 hrs by Hoechst 33342 staining based fluorescence microscopy. Conditions: t-24, 4 h. The format is ADME, cell-based. Summed up: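 Cells pre-incubated 24 h with free erlotinib before PS addition. Legend describes PS at 1 uM or erlotinib at 3 uM for 4 h, then three warm PBS washes. Imaged by fluorescence microscopy; grey value per field normalized to cell count, triplicate wells, each imaged in triplicate.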

The subject of data set [3] is UMUC3. Kind of data set: Induction of apoptosis in human UM-UC-3 cells assessed as increase in necrotic cells at 1 uM in presence of light by Annexin V/propidium iodide-stining based flow cytometry. The format is functional, cell-based. In general terms: A flow cytometer gives signals particle by particle.
Data set [4] relates to UMUC3. The experiment in a line: Anti-tumor activity against human UM-UC-3 cells xenografted in SCID mouse assessed as tumor cure at 0.47 umol/kg, iv in presence of 135 J/cm2 light irradiation at 24 hrs post injection and measured at day 60. It is filed as functional. An outline of the steps:
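UMUC-3 cells implanted in right flank of SCID mice; at 4–5 mm tumors, PS given i.v. at 0.47 µmol/kg. Tumors exposed to 665 nm light, 135 J/cm2 at 75 mW/cm2, 24 h post-injection. Tumor regrowth monitored daily; mice euthanized at >400 mm3; tumor-free status scored at day 60.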
A general note: In xenograft studies the graft and the host belong to different species.

Data set [5] relates to T-24. Kind of data set: Induction of apoptosis in human T24 cells assessed as increase in apoptotic cells at 1 uM in presence of light by Annexin V/propidium iodide-stining based flow cytometry. It is filed as functional, cell-based.
Data set [6] has as its system UMUC3. The experiment in a line: Induction of apoptosis in human UM-UC-3 cells assessed as increase in apoptotic cells at 1 uM in presence of light by Annexin V/propidium iodide-stining based flow cytometry. The format is functional, cell-based.
For data set [7], the system named is UMUC3. Kind of data set: Induction of apoptosis in human UM-UC-3 cells assessed as increase in apoptotic cells at 100 nM in presence of light by Annexin V/propidium iodide-stining based flow cytometry. The format is functional, cell-based.
Data set [8] has as its system T-24. Kind of data set: Induction of apoptosis in human T24 cells assessed as increase in necrotic cells at 1 uM in presence of light by Annexin V/propidium iodide-stining based flow cytometry. The format is functional, cell-based.
In data set [9] the test system is T-24. The experiment in a line: Induction of apoptosis in human T24 cells assessed as increase in apoptotic cells at 100 nM in presence of light by Annexin V/propidium iodide-stining based flow cytometry. It is filed as functional, cell-based.
The subject of data set [10] is UMUC3. The experiment in a line: Anti-tumor activity against human UM-UC-3 cells xenografted in SCID mouse assessed as tumor necrosis at 0.47 umol/kg, iv in presence of 135 J/cm2 light irradiation at 24 hrs post injection and measured at 72 hrs post light exposure. It is filed as functional, organism-based.
A short description of data set [11]: Drug uptake in human UM-UC-3 cells xenografted in SCID mouse at 0.47 umol/kg formulated with 1% tween 80 solution and measured at 24 hrs post injection by IVIS analysis. The format is ADME, cell-based, UMUC3. Conditions: in vivo. Summed up:
(§1)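 SCID mice (3/group) bearing UMUC3 or T24 tumors of 4–5 mm injected with PS at 0.47 µmol/kg in Tween80 or Pluronic F-127. Tumor, liver and skin fluorescence followed by IVIS optical imaging (ex 675 nm, em 720) at several time points including 24 h.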

Data set [12] in a line: Induction of singlet oxygen generation in oxygen-free toluene solution at 670 nm assessed as decay rate constant of triplet excited state by femtosecond transient absorption spectroscopy. It is filed as functional.
Data set [13] can be described thus: Induction of singlet oxygen generation in Ar-saturated toluene solution at 670 nm assessed as decay rate constant of triplet excited state by femtosecond transient absorption spectroscopy. It is filed as functional.
Data set [14] can be described thus: Induction of singlet oxygen generation assessed as energy transfer from the triplet chlorins to oxygen by femtosecond transient absorption spectroscopy. The format is functional.
Data set [15] can be described thus: Drug uptake in human UM-UC-3 cells xenografted in SCID mouse at 0.47 umol/kg formulated with 2% pluronic F-127 solution and measured at 24 hrs post injection by IVIS analysis. The format is ADME, cell-based, UMUC3. The following applies: in vivo. Summed up:
as §1

Data set [16] can be described thus: Drug uptake in human T24 cells xenografted in SCID mouse at 0.47 umol/kg formulated with 1% tween 80 solution and measured at 24 hrs post injection by IVIS analysis. It is filed as ADME, cell-based, T-24. The following applies: in vivo. An outline of the steps: as §1
Data set [17] in a line: Drug uptake in human T24 cells xenografted in SCID mouse at 0.47 umol/kg formulated with 2% pluronic F-127 solution and measured at 24 hrs post injection by IVIS analysis. It is filed as ADME, cell-based, T-24. The following applies: in vivo. Summed up: as §1
A short description of data set [18]: Induction of singlet oxygen generation in toluene solution in presence of oxygen at 670 nm assessed as decay rate constant of triplet excited state by femtosecond transient absorption spectroscopy. The format is functional.
A short description of data set [19]: Induction of singlet oxygen generation in oxygen-saturated toluene solution at 670 nm assessed as decay rate constant of triplet excited state by femtosecond transient absorption spectroscopy. It is filed as functional.

Active and inactive are the calls of the source. The rule behind the calls is not given here.

For `CCC1=C(C)c2cc3[nH]c(cc4nc(c5c6[nH]c(cc1n2)c(C)c6C(=O)C5)[C@@H](CCC(=O)OC)[C@@H]4C)c(C)c3C(C)OCc1cccc(I)c1` (stereo not given in full), the outcome in the data set on UMUC3 [1], in the data set on UMUC3 [3], in the data set with T-24 [5], in the data set on UMUC3 [6], in the data set with UMUC3 [7] and with T-24 [8] was Active. Besides, the Drug uptake entry in data set [2] is “Active”. Besides, in the data set with UMUC3 [4], the Activity is listed as 20%. Further, in the data set on T-24 [9], the outcome was inactive.
Take `CCC1=C(C)c2cc3[nH]c(cc4nc(c5c6[nH]c(cc1n2)c(C)c6C(=O)C5)[C@@H](CCC(=O)NCc1cccc(I)c1)[C@@H]4C)c(C)c3C(C)OCc1cccc(C#Cc2cccc(Nc3ncnc4cc(OCCOC)c(OCCOC)cc34)c2)c1` (stereo not given in full): the outcome in the data set on UMUC3 [10] was inactive. Also, the Drug uptake entry in data set [11], in data set [2], in data set [15], in data set [16] and in data set [17] was “Active” throughout. The K in [12] is 4.27 ×10⁴ /s; in [13] it was 4.27 ×10⁴ /s; in data set [14], 3.17 ×10⁹ /M/s; in data set [18], 0.634 ×10⁶ /s; in data set [19] it was 6.34 ×10⁵ /s.
